Screening data as filed in PubChem.
Shown are actives, neighbours in structure and some others; about 9.6% of the full set was active somewhere.
Lmaj promast: inhibitors of Leishmania major promastigote growth | Leishmania major promastigotes, resazurin fluorescence viability | inhibition, % at 10 µM | 200,000 compounds, 9% hits | AID 1063; in the data active means inhibition above about 50%;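 further: promastigotes grown with compound for 44 hours at 28 °C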
HCT116 bCat-KO: beta-catenin-lacking colon tumor cell growth suppression | HCT116 beta-catenin knockout viability, CellTiter-Glo, 60 h; active compounds read low | viability, % at 10 µM | 140,000 compounds, 1.5% hits | AID 818;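 active means viability at or under a set limit, the compound median less 4 SD, cut at about 6% in these data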;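 further: 0% = Hyamine 1622 control at 20 µM and 100% = untreated cell control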
PTEN del growth: suppresses growth of cells with PTEN deletion; viability, % at 10 µM; AID 827; HCT116 PTEN-null viability, CellTiter-Glo, 60 h; active compounds read low; 140,000 compounds, 1.2% hits;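 active means viability at or below a set limit, 4 SD under the median of all tested compounds, cut at about 3.7% in these data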;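 further: PTEN knockout HCT116 line with beta catenin targeted HCT116 as companion control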
PMI activator: increases human mannose-6-phosphate isomerase activity; P34949; purified human PMI, coupled resazurin fluorescence, 20 min; active compounds read high; 1 = vehicle control, 0 substrate-free wells; activation factor at 20 µM; 190,000 compounds, 0.005% hits; AID 1214;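 active means activation factor of 2 or more at 20 µM, relative to plate controls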
Target sequence (P34949 whole entry, looked up): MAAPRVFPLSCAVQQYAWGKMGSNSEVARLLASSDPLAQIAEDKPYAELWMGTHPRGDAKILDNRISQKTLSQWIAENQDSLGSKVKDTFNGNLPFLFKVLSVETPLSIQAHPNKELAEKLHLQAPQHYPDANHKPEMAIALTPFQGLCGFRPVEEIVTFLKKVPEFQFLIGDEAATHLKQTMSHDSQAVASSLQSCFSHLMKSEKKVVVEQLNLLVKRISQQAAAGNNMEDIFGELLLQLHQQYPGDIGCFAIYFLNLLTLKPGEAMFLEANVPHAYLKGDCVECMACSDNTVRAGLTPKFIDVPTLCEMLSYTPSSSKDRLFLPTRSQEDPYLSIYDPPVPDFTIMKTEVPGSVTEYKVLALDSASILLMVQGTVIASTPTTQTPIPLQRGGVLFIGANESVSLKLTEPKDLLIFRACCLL
PMI act satM6P: PMI (human) activation, high substrate. coupled PMI enzyme assay, resazurin fluorescence, 20 min; active compounds read high; 1 = untreated enzyme, 0 = substrate-free blank. activation factor at 20 µM. 190,000 compounds, 0.34% hits;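 active means activation factor of 2 or more at 20 µM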
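Test system: human phosphomannose isomerase with PGI, G6PDH, diaphorase coupling enzymes; Amount: PMI at 15 ng/mL final; Reagent: Mannose-6-phosphate 1.0 mM (near-saturating) plus 0.22 mM NADP+; Timing: 20 min, room temperature; Technique: resorufin fluorescence at Ex 544/Em 590 nm; Dosing: 20 µM single dose.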
The depositor's hits bear a star; / = not tested or not shown.

SMILES	Lmaj promast	HCT116 bCat-KO	PTEN del growth	PMI activator	PMI act satM6P
C/C(=N\Nc1nc(C)cc(C)n1)c1ccc(N2CCOCC2)cc1	-8	/	/	1.1	1.1
COc1ccc(/C=C/C(=O)c2cc(Br)ccc2OC(=O)c2ccco2)cc1OC	79*	11	12	1.1	1.1
Cc1ccc(C)n1NC(=O)c1ccccc1Cl	3	99	101	1	1
O=C(c1ccc(F)cc1)N1CCN(c2cc(N3CCCCC3)c(F)cc2[N+](=O)[O-])CC1	-1	74	75	0.9	0.9
CCCCNC(=O)CSc1nc2cc(OC)c(OC)cc2c(=O)n1Cc1ccc(OC)cc1	8	1.3*	0.6*	0.9	1
Oc1ccc(N2CCN(Cc3ccc(OCCCN4CCCCC4)cc3)CC2)cc1	48	/	/	0.6	0.4
FC(F)(F)c1ccccc1C1C2=C(Nc3ncnn31)c1ccccc1CCC2 (stereo not given)	96*	82	75	1	1.1
CCOC(=O)c1c(C)n(C)c2ccc(O)c(CN3CCC(C)CC3)c12	61*	39	39	0.7	0.8
O=C1c2cccc3cc([N+](=O)[O-])cc(c23)C(=O)N1c1ccccc1O	98*	/	/	0.9	0.9
CCOC(=O)C1CCCN(C(=O)c2cc(-c3ccc(F)cc3)nc3ccccc23)C1 (stereo not given)	10	/	/	1	1
Cc1ccccc1NC(=O)c1cc(C(=O)c2cc(Cl)ccc2O)cn(-c2ccccc2C)c1=O	61*	8	6	1	0.9
CCNC(=O)/C(C#N)=C/c1c(N2CCN(Cc3ccc4c(c3)OCO4)CC2)nc2c(C)cccn2c1=O	55*	76	74	0.9	0.9
Cc1ccc(C(=O)N(Cc2cccnc2)Cc2cc3cc(C)ccc3n3nnnc23)cc1	96*	/	/	1	1
CN(C)Cc1ccccc1Sc1ccc(O)cc1O	6	84	104	1	0.9
COC(=O)Cc1c(C)c2ccc(OCC(C)=O)c(C)c2oc1=O	1	96	91	1	1
O=C(Oc1ccccc1/C=C\C(=O)c1cc2ccccc2o1)c1cccc(F)c1	79*	5.9*	1.3*	0.8	0.8
COc1ccccc1/C=C/C(=O)NC(=S)Nc1ccc(S(=O)(=O)N(C)c2ccccc2)cc1	62*	103	93	1	1
CCC(Sc1nc2cc(OC)c(OC)cc2c(=O)n1Cc1ccc(OC)cc1)C(=O)NCCOC (stereo not given)	20	/	/	1	1
CC(C)N(CCc1ccncc1)C(=O)Nc1ccc(Cl)c(Cl)c1	92*	80	84	1	1
CC(=O)N1N=C(c2ccccc2O)OC1(C)CC(=O)Nc1ccccc1 (stereo not given)	60*	93	105	1.1	1.3
O=C(Oc1cccc(N2C(=O)CCC2=O)c1)C1CC(=O)N(c2ccc(F)cc2)C1 (stereo not given)	-9	89	99	1	1
COc1ccc(COc2cc(-c3cccc(OC)c3)nc3ccc(N)cc23)cc1	76*	14	14	1	0.9
CCn1c(C)nc2cc(C(=O)NNC(=O)Nc3ccc(Cl)cc3)ccc21	-6	/	/	1.9	2.8*
CCOCCCNc1nc(=S)[nH]c2cc(OC)c(OC)cc12	67*	82	78	1	1
CCOC(=O)N1CCN(Cc2cc(Cl)c3cccnc3c2O)CC1	100*	/	/	0.5	0.4
SMILES	Lmaj promast	HCT116 bCat-KO	PTEN del growth	PMI activator	PMI act satM6P
Cc1ccc(CNC(=O)COC(=O)c2ccc(Br)cc2)cc1	-10	87	96	1.1	1.1
Nc1c(C(=O)C2CC2)sc2nc(-c3ccccc3)cc(C(F)(F)F)c12	1	82	77	1.5	2*
OC1(c2cccc(C(F)(F)F)c2)CCN(Cc2nnnn2Cc2ccccc2)CC1	18	/	/	0.9	1
CCOc1ccccc1NC(=O)CN1C(=O)C(C)SC(C)C1=O (stereo not given)	-3	/	/	1	1.1
COc1cc(CNCc2ccccn2)ccc1OCc1ccccc1Cl	94*	71	65	1.3	1.3
CC1CCN(c2nc3ccccc3nc2C(C#N)C(=O)OC2CCCCC2)CC1 (stereo not given)	37	77	80	1.1	1.1
Cc1cn(C(=O)c2ccccc2)c(=S)n1-c1ccc(Cl)cc1	85*	70	78	0.9	1
Cc1csc(NC(=O)c2cc[n+]([O-])cc2)n1	-1	/	/	1	0.9
COc1ccc(NC(=O)C2CCC(C(C)(C)C)CC2)cc1S(=O)(=O)N1CCCCC1 (stereo not given)	99*	61	56	0.9	1
